Assay results as given in ChEMBL document CHEMBL1156988, “Synthesis and antibacterial studies of binaphthyl-based tripeptoids. Part 1” (2010).

Columns and labels:
[1] = tested on: Enterococcus faecium; test: Antibacterial activity against vancomycin-resistant Enterococcus faecium 987 after overnight incubation
[2] = tested on: Enterococcus faecium; test: Antibacterial activity against vancomycin-resistant Enterococcus faecium 820 after overnight incubation
[3] = tested on: Enterococcus faecium; test: Antibacterial activity against vancomycin-resistant Enterococcus faecium 449 after overnight incubation
[4] = tested on: Staphylococcus aureus; test: Antibacterial activity against Staphylococcus aureus 6538P after overnight incubation; type: functional
Outline: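 Strains were grown in Luria Broth. Overnight stationary-phase cultures were diluted 1:1000 into fresh medium with twofold compound dilutions, highest typically 128 µg/ml, in 96-well plates. Incubated overnight at 37 °C. MIC recorded as the […].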

[5] = tested on: Enterococcus faecium; test: Antibacterial activity against vancomycin-resistant Enterococcus faecium 243 after overnight incubation
[6] = Enterococcus faecium, 987, read-out: MIC
[7] = Enterococcus faecium, 820, read-out: MIC
[8] = Enterococcus faecium, 449, read-out: MIC
[9] = Staphylococcus aureus, 6538P, read-out: MIC
[10] = Enterococcus faecium, 243, read-out: MIC

`C=CCOc1ccc2ccccc2c1-c1c(OCC(=O)N[C@H](C)C(=O)N[C@H](CCCNC(=N)N)C(=O)N[C@@H](CC=C)C(=O)OCc2ccccc2)ccc2ccccc12.Cl` gave an MIC [1, 6] of 62.5 µg/mL, an MIC [2, 7] of 62.5 µg/mL and an MIC [3, 8] of 62.5 µg/mL. For the same compound, the MIC [4, 9] was 5.2 µg/mL and the MIC [5, 10] was 62.5 µg/mL.

For `C=CCOc1ccc2ccccc2c1-c1c(OCCCC(=O)N[C@H](CCCNC(=N)N)C(=O)OCc2ccccc2)ccc2ccccc12.Cl`, the MIC [1, 6] was 125 µg/mL, the MIC [2, 7] was 62.5 µg/mL and the MIC [3, 8] was 62.5 µg/mL. It also gave an MIC [4, 9] of 3.9 µg/mL and an MIC [5, 10] of 62.5 µg/mL.

`C=CCOc1ccc2ccccc2c1-c1c(OCC(=O)N[C@H](CCCCN)C(=O)N[C@H](CCCNC(=N)N)C(=O)N[C@@H](CC=C)C(=O)OCc2ccccc2)ccc2ccccc12.Cl.Cl` was tested, and the MIC [1, 6] was 31.3 µg/mL, the MIC [2, 7] was 31.3 µg/mL and the MIC [3, 8] was 31.3 µg/mL. It also gave an MIC [4, 9] of 1.95 µg/mL and an MIC [5, 10] of 31.3 µg/mL.

With `C=CCOc1ccc2ccccc2c1-c1c(OCC(=O)N[C@H](CCCCN)C(=O)N[C@H](CCCNC(=N)N)C(=O)N[C@@H](CC(C)C)C(=O)OCc2ccccc2)ccc2ccccc12.Cl.Cl` the MIC [1, 6] was 31.3 µg/mL, the MIC [2, 7] was 31.3 µg/mL and the MIC [3, 8] was 31.3 µg/mL. For the same compound, the MIC [4, 9] was 1.95 µg/mL and the MIC [5, 10] was 31.3 µg/mL.

In the case of `CC(C)CCOc1ccc2ccccc2c1-c1c(OCC(=O)N[C@H](CCCCN)C(=O)N[C@H](CCN)C(=O)N[C@@H](CC(C)C)C(=O)OCc2ccccc2)ccc2ccccc12.Cl.Cl`, the MIC [1, 6] is reported as 31.3 µg/mL, the MIC [2, 7] is reported as 15.6 µg/mL and the MIC [3, 8] is reported as 15.6 µg/mL. The MIC [4, 9] was 1.95 µg/mL and the MIC [5, 10] was 31.3 µg/mL.

`CC(C)CCOc1ccc2ccccc2c1-c1c(OCC(=O)N[C@H](CCCCN)C(=O)N[C@H](CCCN)C(=O)N[C@@H](CC(C)C)C(=O)OCc2ccccc2)ccc2ccccc12.Cl.Cl` gave an MIC [1, 6] of 62.5 µg/mL, an MIC [2, 7] of 15.6 µg/mL and an MIC [3, 8] of 31.3 µg/mL. For the same compound, the MIC [4, 9] was 1.95 µg/mL and the MIC [5, 10] was 62.5 µg/mL.

For `C=CCOc1ccc2ccccc2c1-c1c(OCC(=O)N[C@H](CCCCN)C(=O)N[C@H](CCCNC(=N)N)C(=O)N[C@H](CC=C)C(=O)OCc2ccccc2)ccc2ccccc12.Cl.Cl`, the MIC [1, 6] was 125 µg/mL, the MIC [2, 7] was 62.5 µg/mL and the MIC [3, 8] was 104 µg/mL. It also gave an MIC [4, 9] of 15.6 µg/mL and an MIC [5, 10] of 125 µg/mL.

`C=CC[C@H](NC(=O)[C@@H](CCCNC(=N)N)NC(=O)[C@@H](CCCCN)NC(=O)COc1ccc2ccccc2c1-c1c(OCCC(C)C)ccc2ccccc12)C(=O)OCc1ccccc1.Cl.Cl` was tested, and the MIC [1, 6] was 31.3 µg/mL, the MIC [2, 7] was 15.6 µg/mL and the MIC [3, 8] was 15.6 µg/mL. The MIC [4, 9] was 3.9 µg/mL and the MIC [5, 10] was 31.3 µg/mL.

Work on `C=CCOc1ccc2ccccc2c1-c1c(OCC(=O)N[C@H](CCCC)C(=O)N[C@H](CCCNC(=N)N)C(=O)N[C@@H](CC=C)C(=O)OCc2ccccc2)ccc2ccccc12.Cl` yielded an MIC [1, 6] of 125 µg/mL, an MIC [2, 7] of 62.5 µg/mL and an MIC [3, 8] of 83 µg/mL. It also gave an MIC [4, 9] of 52.1 µg/mL and an MIC [5, 10] of 125 µg/mL.

Work on `C=CCOc1ccc2ccccc2c1-c1c(OCC(=O)N[C@H](CCCCN)C(=O)N[C@H](CCCCN)C(=O)N[C@@H](CC=C)C(=O)OCc2ccccc2)ccc2ccccc12.Cl.Cl` yielded an MIC [1, 6] of 125 µg/mL, an MIC [2, 7] of 62.5 µg/mL and an MIC [3, 8] of 62.5 µg/mL. It also gave an MIC [4, 9] of 3.9 µg/mL and an MIC [5, 10] of 125 µg/mL.

With `CC(C)CCOc1ccc2ccccc2c1-c1c(OCC(=O)N[C@H](CCCCN)C(=O)N[C@H](CCNC(=N)N)C(=O)N[C@@H](CC(C)C)C(=O)OCc2ccccc2)ccc2ccccc12.Cl.Cl` the MIC [1, 6] was 52.1 µg/mL, the MIC [2, 7] was 27.8 µg/mL and the MIC [3, 8] was 31.3 µg/mL. It also gave an MIC [4, 9] of 2.6 µg/mL and an MIC [5, 10] of 52.1 µg/mL.

`C=CCOc1ccc2ccccc2c1-c1c(OCC(=O)N[C@H](CCCCN)C(=O)N[C@H](CCCNC(=N)N)C(=O)NCC(=O)OCc2ccccc2)ccc2ccccc12.Cl.Cl` showed an MIC [1, 6] of 125 µg/mL, an MIC [2, 7] of 125 µg/mL and an MIC [3, 8] of 62.5 µg/mL. It also gave an MIC [4, 9] of 3.9 µg/mL and an MIC [5, 10] of 125 µg/mL.

With `C=CCOc1ccc2ccccc2c1-c1c(OCC(=O)N[C@H](CCCCN)C(=O)N[C@H](CCCNC(=N)N)C(=O)N[C@@H](Cc2ccccc2)C(=O)OC)ccc2ccccc12.Cl.Cl` (stereo in doubt; 82) the MIC [1] was 125 µg/mL, the MIC [2] was 125 µg/mL and the MIC [3] was 125 µg/mL. For the same compound, the MIC [4] was 7.8 µg/mL and the MIC [5] was 125 µg/mL.

In the case of `CC(C)CCOc1ccc2ccccc2c1-c1c(OCC(=O)N[C@H](CCCCN)C(=O)N[C@H](CCCNC(=N)N)C(=O)N[C@H](CC(C)C)C(=O)OCc2ccccc2)ccc2ccccc12.Cl.Cl`, the MIC [1, 6] is reported as 31.3 µg/mL, the MIC [2, 7] is reported as 15.6 µg/mL and the MIC [3, 8] is reported as 15.6 µg/mL. It also gave an MIC [4, 9] of 3.9 µg/mL and an MIC [5, 10] of 31.3 µg/mL.

With `C=CCOc1ccc2ccccc2c1-c1c(OCC(=O)N[C@H](CCCCN)C(=O)N[C@H](CCCNC(=N)N)C(=O)N[C@@H](CC=C)C(=O)OCc2cccc3ccccc23)ccc2ccccc12.Cl.Cl` the MIC [1, 6] was > 125 µg/mL, the MIC [2, 7] was 125 µg/mL and the MIC [3, 8] was 125 µg/mL. For the same compound, the MIC [4, 9] was 15.6 µg/mL and the MIC [5, 10] was > 125 µg/mL.

In the case of `C=CCOc1ccc2ccccc2c1-c1c(OCC(=O)N[C@H](CCCCN)C(=O)N[C@H](CCCNC(=N)N)C(=O)N[C@@H](Cc2ccccc2)C(=O)OC)ccc2ccccc12.Cl.Cl` (stereo in doubt; 81), the MIC [1, 6] is reported as 125 µg/mL, the MIC [2, 7] is reported as 125 µg/mL and the MIC [3, 8] is reported as 125 µg/mL. For the same compound, the MIC [4, 9] was 3.9 µg/mL and the MIC [5, 10] was 125 µg/mL.

For `C=CCOc1ccc2ccccc2c1-c1c(OCC(=O)NCC(=O)N[C@H](CCCNC(=N)N)C(=O)N[C@@H](CC=C)C(=O)OCc2ccccc2)ccc2ccccc12.Cl`, the MIC [1, 6] was > 125 µg/mL, the MIC [2, 7] was 125 µg/mL and the MIC [3, 8] was 125 µg/mL. For the same compound, the MIC [4, 9] was 15.6 µg/mL and the MIC [5, 10] was > 125 µg/mL.

For `C=CCOc1ccc2ccccc2c1-c1c(OCC(=O)N[C@H](Cc2ccccc2)C(=O)N[C@H](CCCNC(=N)N)C(=O)N[C@@H](CC=C)C(=O)OCc2ccccc2)ccc2ccccc12.Cl`, the MIC [1, 6] was > 125 µg/mL, the MIC [2, 7] was 31.3 µg/mL and the MIC [3, 8] was 62.5 µg/mL. The MIC [4, 9] was 26.1 µg/mL and the MIC [5, 10] was > 125 µg/mL.

For `C=CCOc1ccc2ccccc2c1-c1c(OCC(=O)N[C@H](CC=C)C(=O)N[C@H](CCCNC(=N)N)C(=O)N[C@@H](CC=C)C(=O)OCc2ccccc2)ccc2ccccc12.Cl`, the MIC [1, 6] was 125 µg/mL, the MIC [2, 7] was 62.5 µg/mL and the MIC [3, 8] was 125 µg/mL. It also gave an MIC [4, 9] of 15.6 µg/mL and an MIC [5, 10] of 125 µg/mL.

In the case of `C=CCOc1ccc2ccccc2c1-c1c(OCC(=O)N[C@H](CCCNC(=N)N)C(=O)N[C@H](CCCNC(=N)N)C(=O)N[C@@H](CC=C)C(=O)OCc2ccccc2)ccc2ccccc12.Cl.Cl`, the MIC [1, 6] is reported as > 125 µg/mL, the MIC [2, 7] is reported as 125 µg/mL and the MIC [3, 8] is reported as 125 µg/mL. For the same compound, the MIC [4, 9] was 31.3 µg/mL and the MIC [5, 10] was > 125 µg/mL.

`C=CCOc1ccc2ccccc2c1-c1c(OCC(=O)N[C@H](CC(C)C)C(=O)N[C@H](CCCNC(=N)N)C(=O)N[C@@H](CC=C)C(=O)OCc2ccccc2)ccc2ccccc12.Cl` gave an MIC [1, 6] of 62.5 µg/mL, an MIC [2, 7] of 31.3 µg/mL and an MIC [3, 8] of 31.3 µg/mL. It also gave an MIC [4, 9] of 3.9 µg/mL and an MIC [5, 10] of 62.5 µg/mL.

For `C=CCOc1ccc2ccccc2c1-c1c(OCC(=O)N[C@H](CCCNC(=N)N)C(=O)OCc2ccccc2)ccc2ccccc12.Cl`, the MIC [1, 6] was 62.5 µg/mL, the MIC [2, 7] was 62.5 µg/mL and the MIC [3, 8] was 62.5 µg/mL. It also gave an MIC [4, 9] of 3.3 µg/mL and an MIC [5, 10] of 62.5 µg/mL.

`C=CCOc1ccc2ccccc2c1-c1c(OCC(=O)N[C@H](CC(C)C)C(=O)N[C@H](CCCNC(=N)N)C(=O)N[C@@H](C)C(=O)OCc2ccccc2)ccc2ccccc12.Cl` was tested, and the MIC [1, 6] was 62.5 µg/mL, the MIC [2, 7] was 62.5 µg/mL and the MIC [3, 8] was 62.5 µg/mL. It also gave an MIC [4, 9] of 5.2 µg/mL and an MIC [5, 10] of 62.5 µg/mL.

In the case of `C=CCOc1ccc2ccccc2c1-c1c(OCC(=O)N[C@H](CCCCN)C(=O)N[C@H](CCCNC(=N)N)C(=O)N[C@@H](C)C(=O)OCc2ccccc2)ccc2ccccc12.Cl.Cl`, the MIC [1, 6] is reported as 125 µg/mL, the MIC [2, 7] is reported as 125 µg/mL and the MIC [3, 8] is reported as 125 µg/mL. The MIC [4, 9] was 7.8 µg/mL and the MIC [5, 10] was 125 µg/mL.
